Laboratory results as given in PMC5402713 (Pain, 2017).

Tests used:
[1] = target: T1, mouse TRPM3α2 (Mus musculus, UniProt J9SQF3); type: cell-based; settings: for Hill coefficient of TRPM3 inhibition: Fluo-4-loaded HEKmTRPM3 cells, PregS-induced Ca2+ signal; for TRPM3 inhibition relative to mefenamic acid: primary screen, data not shown
[2] = target: T1, mouse TRPM3α2; test: Whole-cell patch-clamp of TRPM3 currents in HEKmTRPM3 cells; type: cell-based
[3] = target: human TRPM8 (Homo sapiens, UniProt Q7Z2W7); test: Selectivity Ca2+ assay in HEKhTRPM8 cells, menthol-stimulated; type: cell-based; settings: menthol 300 μM, drug up to 50 μM
Outline: (§1)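 Stable HEK293 lines expressing human TRPA1, rat TRPV1 or human TRPM8 were loaded in suspension with Fluo-4/AM (4 μM, 30 min, 37°C) and resuspended in HEPES-buffered saline, pH 7.4. Cells were pre-exposed to test compound in 384-well plates. After baseline reading, cells were stimulated with 30 μM AITC (TRPA1), 2 μM capsaicin (TRPV1) or 300 μM menthol (TRPM8). Background-corrected fluorescence was normalized to initial intensity (F/F₀).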

[4] = target: human ankyrin-like TRPA1 (Homo sapiens, UniProt O75762); test: Selectivity Ca2+ assay in HEKhTRPA1 cells, AITC-stimulated; type: cell-based; settings: AITC 30 μM; for Inhibition of AITC-induced TRPA1 activation: drug up to 50 μM
Outline: as §1

[5] = target: human TRPM2 (Homo sapiens, UniProt O94759); test: H2O2-induced [Ca2+]i signals in HEK cells expressing human TRPM2; type: cell-based; settings: diclofenac at concentrations above 1 μM, data not shown
[6] = physiological pH, no reference given; cited from earlier work
[7] = system: TRPA1; settings: read-out: EC50 of TRPA1 activation; cited from earlier work
[8] = target: rat TRPV1 (Rattus norvegicus, UniProt O35433); test: Selectivity Ca2+ assay in HEKrTRPV1 cells, capsaicin-stimulated; type: cell-based; settings: capsaicin 2 μM, drug up to 50 μM
Outline: as §1

[9] = cited from earlier work
[10] = target: T1, mouse TRPM3α2; type: cell-based; settings: 10 μM primidone, temperature 22 to 37°C, Fura-2
[11] = system: rat DRG neurones; test: Single-cell Fura-2 [Ca2+]i measurement in isolated rat DRG neurones; type: cell-based; settings: 10 μM primidone
[12] = target: human TRPM3α2 (Homo sapiens, UniProt Q9HCF6); type: cell-based; settings: qualitative; PregS 35 μM, primidone 25 μM
Outline: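 HEK293 cells were grown in MEM with Earle's salts, 10% FCS, 2 mM L-glutamine and penicillin/streptomycin. 1–2 days after seeding, they were transfected with 2 μg plasmid encoding human TRPM3α2 C-terminally fused to YFP and used 2 days later. For [Ca²⁺]i measurement, 35 μM PregS and 25 μM test compound were added sequentially. Nontransfected HEK293 cells served as control.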

[13] = system: C57BL/6J mice; test: Pregnenolone sulfate-induced chemical pain in mice; type: in vivo, mouse; settings: for Nociception as duration per single response, compared with controls: data not shown
Outline: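 Mice received i.p. test compound (0.5, 2, 10 mg·kg⁻¹, suspended in 0.5% Tween 20) or vehicle. After 20 min, 5 nmol PregS (in sterile water, 10 μL total) was injected into the right hind paw. Over 180 s, observers recorded latency to the first response, number of responses and total duration of licking, lifting and shaking. n = 8 each; mean ± SEM; one-way ANOVA.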

[14] = system: C57BL/6J mice; test: Hot plate test; type: in vivo, mouse; settings: 52°C
Outline: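 Male C57BL/6J mice were placed on a 52°C hot plate 20 min after i.p. test compound (0.5, 2, 10 mg·kg⁻¹ in 0.5% Tween 20) or vehicle. Latency to the first nocifensive hind-paw response was recorded, with a 45 s cutoff. Mean ± SEM; one-way ANOVA.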

[15] = system: C57BL/6J mice; test: Exploratory motor activity; type: in vivo, mouse; settings: primidone 10 mg·kg^−1 i.p., after 120 minutes
Outline: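 Male C57BL/6J mice, 10–12 weeks old. Test compound was suspended in 0.5% Tween 20, which also served as vehicle control, and given i.p. Travelled distance in an opaque open-field box was video-tracked for 5 min, both immediately before the hot plate test and 120 min after dosing. n = 10 each; mean ± SEM; one-way ANOVA.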

[16] = system: C57BL/6J mice; test: Tail immersion test; type: in vivo, mouse; settings: primidone 1 mg·kg^−1 i.p., 48°C
Outline: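 Tail immersion in male C57BL/6J mice given test compound at 1 mg·kg⁻¹ i.p. or vehicle (0.5% Tween 20). Each mouse was restrained in a 50 mL conical tube, and the distal half of the tail was dipped in water at 48.0 ± 0.5°C. Latency to vigorous tail flexion was recorded, with a 15 s cutoff. n = 10 each; mean ± SEM.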

[17] = system: C57BL/6J mice; test: CFA-induced inflammatory thermal hyperalgesia, hot plate; type: in vivo, mouse; settings: primidone 1 mg·kg^−1 i.p., 24 hours after CFA

human TRPM8, sequence (Q7Z2W7 whole entry): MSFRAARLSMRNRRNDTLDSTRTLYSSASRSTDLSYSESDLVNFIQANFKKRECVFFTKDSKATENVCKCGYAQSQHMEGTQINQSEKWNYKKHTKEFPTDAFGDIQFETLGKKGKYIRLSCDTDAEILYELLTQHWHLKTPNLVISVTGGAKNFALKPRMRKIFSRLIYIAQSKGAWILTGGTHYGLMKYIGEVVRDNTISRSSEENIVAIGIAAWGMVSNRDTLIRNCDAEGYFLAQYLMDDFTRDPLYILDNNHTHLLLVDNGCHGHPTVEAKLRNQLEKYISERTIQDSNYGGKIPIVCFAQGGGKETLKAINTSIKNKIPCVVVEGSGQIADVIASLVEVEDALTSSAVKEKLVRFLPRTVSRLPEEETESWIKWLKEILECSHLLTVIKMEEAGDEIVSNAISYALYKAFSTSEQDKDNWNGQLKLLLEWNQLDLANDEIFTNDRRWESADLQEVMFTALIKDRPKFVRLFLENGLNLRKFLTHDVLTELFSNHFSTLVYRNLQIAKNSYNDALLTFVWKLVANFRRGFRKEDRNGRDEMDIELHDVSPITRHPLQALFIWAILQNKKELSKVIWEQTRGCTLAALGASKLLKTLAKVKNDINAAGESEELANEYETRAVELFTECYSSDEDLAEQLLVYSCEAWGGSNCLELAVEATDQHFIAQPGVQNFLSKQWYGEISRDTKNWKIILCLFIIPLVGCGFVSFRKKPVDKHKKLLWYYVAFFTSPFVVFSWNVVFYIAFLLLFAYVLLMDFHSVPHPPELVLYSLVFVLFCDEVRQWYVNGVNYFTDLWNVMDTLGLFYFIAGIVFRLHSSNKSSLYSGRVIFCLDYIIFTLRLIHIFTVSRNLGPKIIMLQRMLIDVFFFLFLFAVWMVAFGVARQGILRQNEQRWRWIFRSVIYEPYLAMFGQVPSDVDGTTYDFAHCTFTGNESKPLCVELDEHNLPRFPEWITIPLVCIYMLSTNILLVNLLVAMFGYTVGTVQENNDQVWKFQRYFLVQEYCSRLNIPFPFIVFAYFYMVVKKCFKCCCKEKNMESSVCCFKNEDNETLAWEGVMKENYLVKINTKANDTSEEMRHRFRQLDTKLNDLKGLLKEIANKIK
T1 sequence (J9SQF3 1-1709 isoform J9SQF3-12): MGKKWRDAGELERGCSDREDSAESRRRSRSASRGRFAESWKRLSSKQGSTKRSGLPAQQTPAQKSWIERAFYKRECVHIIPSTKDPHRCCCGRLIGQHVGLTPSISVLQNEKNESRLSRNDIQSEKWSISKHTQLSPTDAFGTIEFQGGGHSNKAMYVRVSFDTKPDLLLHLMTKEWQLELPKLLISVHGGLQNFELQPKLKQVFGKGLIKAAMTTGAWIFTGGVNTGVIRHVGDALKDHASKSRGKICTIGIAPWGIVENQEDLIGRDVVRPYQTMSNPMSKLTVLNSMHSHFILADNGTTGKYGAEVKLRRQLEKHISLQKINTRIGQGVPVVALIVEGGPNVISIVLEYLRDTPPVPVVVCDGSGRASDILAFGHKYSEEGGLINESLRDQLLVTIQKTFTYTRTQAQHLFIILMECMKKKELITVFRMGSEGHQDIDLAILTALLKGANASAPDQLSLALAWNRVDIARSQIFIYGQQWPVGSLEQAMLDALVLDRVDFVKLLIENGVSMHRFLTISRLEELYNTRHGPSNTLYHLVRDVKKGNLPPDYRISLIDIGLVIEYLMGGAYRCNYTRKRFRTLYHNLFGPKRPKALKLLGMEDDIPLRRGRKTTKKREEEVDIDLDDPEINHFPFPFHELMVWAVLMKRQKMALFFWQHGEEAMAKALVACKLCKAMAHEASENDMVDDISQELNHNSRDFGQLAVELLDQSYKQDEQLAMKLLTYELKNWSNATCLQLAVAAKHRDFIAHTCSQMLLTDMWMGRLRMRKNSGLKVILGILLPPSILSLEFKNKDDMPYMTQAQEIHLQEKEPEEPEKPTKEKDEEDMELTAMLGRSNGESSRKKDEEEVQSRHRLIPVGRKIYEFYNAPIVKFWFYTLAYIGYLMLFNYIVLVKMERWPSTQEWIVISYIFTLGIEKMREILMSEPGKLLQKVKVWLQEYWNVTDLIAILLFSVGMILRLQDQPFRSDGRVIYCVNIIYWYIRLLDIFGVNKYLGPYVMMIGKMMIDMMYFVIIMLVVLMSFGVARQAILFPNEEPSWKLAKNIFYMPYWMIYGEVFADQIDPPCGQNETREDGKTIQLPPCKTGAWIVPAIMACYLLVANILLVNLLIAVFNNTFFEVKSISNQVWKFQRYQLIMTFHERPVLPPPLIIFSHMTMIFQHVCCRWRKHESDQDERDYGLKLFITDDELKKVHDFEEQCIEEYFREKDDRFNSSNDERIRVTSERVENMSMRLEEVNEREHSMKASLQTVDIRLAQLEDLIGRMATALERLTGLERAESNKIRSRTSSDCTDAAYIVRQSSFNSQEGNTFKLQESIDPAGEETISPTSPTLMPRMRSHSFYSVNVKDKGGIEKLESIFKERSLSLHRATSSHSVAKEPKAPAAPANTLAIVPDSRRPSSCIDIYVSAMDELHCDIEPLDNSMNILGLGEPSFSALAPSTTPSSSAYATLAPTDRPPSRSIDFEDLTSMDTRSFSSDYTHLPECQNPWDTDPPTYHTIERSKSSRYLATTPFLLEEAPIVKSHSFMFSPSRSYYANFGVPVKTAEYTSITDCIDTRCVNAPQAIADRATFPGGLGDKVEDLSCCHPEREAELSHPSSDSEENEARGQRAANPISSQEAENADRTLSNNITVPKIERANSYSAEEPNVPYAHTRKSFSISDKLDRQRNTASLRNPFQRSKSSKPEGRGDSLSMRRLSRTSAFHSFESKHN
human ankyrin-like TRPA1, sequence (O75762 whole entry): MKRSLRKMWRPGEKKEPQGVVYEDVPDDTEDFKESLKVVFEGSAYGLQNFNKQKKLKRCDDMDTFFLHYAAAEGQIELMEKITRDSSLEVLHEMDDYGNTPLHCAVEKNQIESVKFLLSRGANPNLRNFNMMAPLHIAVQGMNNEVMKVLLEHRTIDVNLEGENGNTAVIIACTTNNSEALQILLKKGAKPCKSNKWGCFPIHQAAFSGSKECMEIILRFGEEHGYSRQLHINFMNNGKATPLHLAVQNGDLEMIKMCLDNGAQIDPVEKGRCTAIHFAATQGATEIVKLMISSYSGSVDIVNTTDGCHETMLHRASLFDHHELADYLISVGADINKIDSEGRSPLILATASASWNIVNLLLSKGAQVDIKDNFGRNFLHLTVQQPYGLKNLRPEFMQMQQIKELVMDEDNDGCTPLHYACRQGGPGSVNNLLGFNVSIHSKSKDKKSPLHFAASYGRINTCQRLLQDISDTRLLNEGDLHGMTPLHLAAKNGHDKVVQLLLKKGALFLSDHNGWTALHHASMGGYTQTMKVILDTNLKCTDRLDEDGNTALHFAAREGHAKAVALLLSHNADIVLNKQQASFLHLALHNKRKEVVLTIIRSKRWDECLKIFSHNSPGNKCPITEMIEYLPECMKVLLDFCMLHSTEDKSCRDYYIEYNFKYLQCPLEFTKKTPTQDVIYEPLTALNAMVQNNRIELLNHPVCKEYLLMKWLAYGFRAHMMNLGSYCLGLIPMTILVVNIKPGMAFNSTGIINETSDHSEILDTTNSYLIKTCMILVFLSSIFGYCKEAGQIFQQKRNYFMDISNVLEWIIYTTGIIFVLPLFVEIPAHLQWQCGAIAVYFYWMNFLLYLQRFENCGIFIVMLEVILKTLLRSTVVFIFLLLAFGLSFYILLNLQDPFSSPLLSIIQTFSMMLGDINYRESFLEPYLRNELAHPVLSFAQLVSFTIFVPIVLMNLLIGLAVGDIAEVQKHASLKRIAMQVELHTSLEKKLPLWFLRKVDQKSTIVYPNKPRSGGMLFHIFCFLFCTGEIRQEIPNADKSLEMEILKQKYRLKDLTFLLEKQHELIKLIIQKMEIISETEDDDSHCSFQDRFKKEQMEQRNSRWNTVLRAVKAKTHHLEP
rat TRPV1, sequence (O35433 whole entry): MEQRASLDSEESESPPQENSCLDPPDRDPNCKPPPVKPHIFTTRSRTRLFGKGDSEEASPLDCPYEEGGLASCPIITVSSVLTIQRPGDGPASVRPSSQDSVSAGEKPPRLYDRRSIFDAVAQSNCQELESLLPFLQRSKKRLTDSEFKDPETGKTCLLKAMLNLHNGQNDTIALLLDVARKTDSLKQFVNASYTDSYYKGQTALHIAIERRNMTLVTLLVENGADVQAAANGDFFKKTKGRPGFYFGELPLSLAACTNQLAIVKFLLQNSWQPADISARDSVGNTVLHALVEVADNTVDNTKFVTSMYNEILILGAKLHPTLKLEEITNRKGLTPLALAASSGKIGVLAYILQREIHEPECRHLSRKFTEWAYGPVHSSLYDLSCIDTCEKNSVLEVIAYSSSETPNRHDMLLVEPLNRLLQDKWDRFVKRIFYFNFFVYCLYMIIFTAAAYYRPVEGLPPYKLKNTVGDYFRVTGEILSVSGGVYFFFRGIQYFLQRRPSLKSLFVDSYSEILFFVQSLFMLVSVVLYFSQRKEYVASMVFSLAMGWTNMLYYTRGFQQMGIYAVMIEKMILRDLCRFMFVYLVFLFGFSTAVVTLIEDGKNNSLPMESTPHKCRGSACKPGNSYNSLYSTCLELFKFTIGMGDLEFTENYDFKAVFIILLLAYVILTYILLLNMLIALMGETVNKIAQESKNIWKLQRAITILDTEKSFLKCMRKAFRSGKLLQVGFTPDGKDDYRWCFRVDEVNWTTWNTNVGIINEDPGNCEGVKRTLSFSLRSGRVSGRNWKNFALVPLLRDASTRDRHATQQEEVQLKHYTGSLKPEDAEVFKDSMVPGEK

For O=C(O)Cc1ccccc1Nc1c(Cl)cccc1Cl [diclofenac], the “Hill coefficient of TRPM3 inhibition” value [1] was 1.2 ± 0.1, the “Effect on PregS-induced inward and outward currents” value ([2]; 25 μM diclofenac in bath, 35 μM PregS) was “almost completely abolished” and the “Effect of intracellularly perfused drug on PregS-induced currents” value ([2]; 25 μM diclofenac in pipette solution) was “did not prevent PregS-induced currents”. For the same compound, the inhibition at 5 µM ([2]; read-out: Inhibition of depolarizing inward currents) was roughly 70%, the “Inhibition of menthol-induced TRPM8 activation” value [3] was “almost unaffected” and the “Attenuation of responses to AITC stimulation” value ([4]; diclofenac at concentrations higher than 50 μM) was “about 50%”. For the same compound, the “Inhibition of H2O2-induced [Ca2+]i signals” value [5] was “partial inhibition”, the “Share of deprotonized, negatively charged microspecies” value [6] was greater than 99% and the EC50 [7] was 210 µM.
With O=C(O)c1ccccc1Nc1cccc(C(F)(F)F)c1 [flufenamic acid] the “TRPM3 inhibition relative to mefenamic acid” value [1] was “less potent and poorly specific TRPM3 inhibitors”.
For CNCCCC12CCC(c3ccccc31)c1ccccc12 [maprotiline], the “Inhibition of capsaicin-induced TRPV1 activation” value [8] was “no apparent inhibition”, the “Inhibition of menthol-induced TRPM8 activation” value [3] was “no apparent inhibition” and the “Inhibition of AITC-induced TRPA1 activation” value [4] was “no apparent inhibition”.
For CCC1(c2ccccc2)C(=O)NC(=O)NC1=O [phenobarbital], the “Plasma concentration of the major active metabolite during primidone therapy” value [9] is given as 15 to 40 µM.
With CCC1(c2ccccc2)C(=O)NCNC1=O [primidone] the IC50 [1] was roughly 0.6 µM, the “Hill coefficient of TRPM3 inhibition” value [1] was 1.4 ± 0.2 and the “Effect on omega pore-like currents evoked by coapplied PregS and clotrimazole” value ([2]; 10 μM primidone, 40 μM PregS and 10 μM clotrimazole) was “inhibited”. For the same compound, the “Effect on PregS-induced inward currents” value ([2]; 3 and 5 μM primidone, 35 μM PregS) was “almost completely abolished”, the “Potency to block TRPM3 currents” value ([2]; electrophysiological recordings) was “submicromolar potency” and the “Inhibition of capsaicin-induced TRPV1 activation” value [8] was “no apparent inhibition”. The “Inhibition of menthol-induced TRPM8 activation” value [3] was “no apparent inhibition”, the “Inhibition of AITC-induced TRPA1 activation” value [4] was “no apparent inhibition” and the “Effect on [Ca2+]i during heat-induced TRPM3 activation” value [10] was “rapid and reversible decrease in [Ca^2+]i”. For the same compound, the “Inhibition of [Ca2+]i responses of capsaicin treatment” value ([11]; 2 μM capsaicin, data not shown) was “not discernibly inhibited”, the “Effect on [Ca2+]i in PregS-responsive DRG neurones” value ([11]; PregS 35 μM) was “immediate decrease in [Ca^2+]i” and the “Effect on PregS-induced responses at the human TRPM3 channel” value [12] was “confirmed the effectiveness”. For the same compound, the “Latency and total response duration to PregS-induced pain” value ([13]; primidone 0.5 mg·kg^−1 i.p., 20 minutes before PregS 5 nmol i.pl.) was “significant antinociception”, the “Nociception as duration per single response, compared with controls” value ([13]; primidone 0.5 mg·kg^−1 i.p.) was “significantly reduced” and the “Nociception as duration per single response, compared with controls” value ([13]; primidone 10 mg·kg^−1 i.p.) was “intensified”. For the same compound, the “Number of responses to PregS” value ([13]; primidone 0.5, 2 and 10 mg·kg^−1 i.p.) was “not altered”, the “Response latency on the hot plate” value ([14]; primidone 10 mg·kg^−1 i.p.) was “did not differ from controls” and the “Response latency on the hot plate” value ([14]; primidone 0.5 and 2 mg·kg^−1 i.p.) was “prolonged the response latency”. The “Exploratory activity (travelled distance)” value [15] was “slight reduction of exploratory activity”, the “Latency to tail withdrawal” value [16] was “prolonged the latency to tail withdrawal” and the “CFA-induced sensitization, hot plate latency” value [17] was “prevented the signs of CFA-induced sensitization”. For the same compound, the Therapeutic plasma concentrations [9] was 20 to 50 µM, the Plasma protein binding ([9]; no reference given) was “less than 10%” and the Relative distribution volume ([9]; no reference given) was 0.6 L/kg.
With Cc1c(Cl)cccc1Nc1ccccc1C(=O)O [tolfenamic acid] the “TRPM3 inhibition relative to mefenamic acid” value [1] was “less potent and poorly specific TRPM3 inhibitors”.
